Here are results for 21 molecules from ChEMBL document CHEMBL2086242, “Synthesis and SAR studies of mono O-prenylated coumarins as potent 15-lipoxygenase inhibitors” (Eur J Med Chem, 2012).

Active and inactive are the calls of the source. The rule behind the calls is not given here.

Test [1] is described as follows: Inhibition of soybean 15-lipoxygenase by MBTH-DMAB method. Further details: species or system Glycine max. In outline: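 Test sample in ethanol was preincubated 5 min at room temperature with SLO (stock 4000 units/mL) in 50 mM phosphate, pH 7.0, with an ethanol control. Linoleic acid (Tween 20/KOH) started peroxidation. After 7 min, DMAB (solution A) and then MBTH with hemoglobin at pH 5.0 (solution B) developed colour. After 5 min more, 2% SDS stopped the reaction.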

Test [2] addresses T1, Polyunsaturated fatty acid lipoxygenase ALOX15 (Homo sapiens, UniProt P16050).
T1 sequence (P16050 whole entry): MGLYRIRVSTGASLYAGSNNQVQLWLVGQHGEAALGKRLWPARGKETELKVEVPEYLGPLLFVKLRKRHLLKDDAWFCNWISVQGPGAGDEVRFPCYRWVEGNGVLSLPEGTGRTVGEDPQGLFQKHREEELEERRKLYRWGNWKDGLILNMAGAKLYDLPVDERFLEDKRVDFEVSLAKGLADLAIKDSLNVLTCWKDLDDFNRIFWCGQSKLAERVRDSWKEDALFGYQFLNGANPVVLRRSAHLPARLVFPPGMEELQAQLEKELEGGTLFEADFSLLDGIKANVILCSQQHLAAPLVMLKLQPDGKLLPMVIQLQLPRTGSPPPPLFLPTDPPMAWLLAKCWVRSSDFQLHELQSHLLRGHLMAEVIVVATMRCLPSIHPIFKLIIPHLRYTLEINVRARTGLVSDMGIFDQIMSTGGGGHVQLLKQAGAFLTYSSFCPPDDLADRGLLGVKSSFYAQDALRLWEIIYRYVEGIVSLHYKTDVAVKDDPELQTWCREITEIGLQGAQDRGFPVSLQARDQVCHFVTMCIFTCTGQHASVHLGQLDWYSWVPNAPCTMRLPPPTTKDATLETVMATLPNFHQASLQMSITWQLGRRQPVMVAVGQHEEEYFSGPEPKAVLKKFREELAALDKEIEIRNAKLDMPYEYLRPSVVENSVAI
The test is described as follows: Inhibition of recombinant human 15-lipoxygenase by MBTH-DMAB method.

The subject of the next test is Glycine max. The test can be described thus: Competitive inhibition of soybean 15-lipoxygenase at 1.25 to 5 uM by Lineweaver-Burk plot. In short, it runs like this: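 Soybean 15-lipoxygenase activity was read by the MBTH–DMAB end-point method at linoleic acid levels of 25, 50, 100 and 200, plotted as double-reciprocal (Lineweaver–Burk) curves with and without inhibitor.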

In the case of `CC(C)=CCOc1cccc2oc(=O)ccc12`, half-maximal inhibition in test [1] (IC50) required 39.8 µM.

Take `CC(C)=CCC/C(C)=C/CC/C(C)=C/COc1ccc2oc(=O)ccc2c1`: the figures for the IC50 in test [1] and in test [2] were 2.1 µM and 1.3 µM, respectively.

With `CC(C)=CCOc1ccc2oc(=O)ccc2c1`, the 50% inhibitory concentration (IC50) (in general, the concentration needed to halve the response being measured) in test [1] was found to be 69.4 µM.

Consider `CC(C)=CCOc1cc(=O)oc2ccccc12`, for which the midpoint of inhibition in test [1], the IC50, lay at 43.9 µM.

In the case of `CC(C)=CCC/C(C)=C/COc1cc(=O)oc2ccccc12`, the IC50 in test [1] was 5.6 µM; in test [2], 42.6 µM.

`CC(C)=CCC/C(C)=C/COc1ccc2ccc(=O)oc2c1` [AURAPTENE] returned an IC50 in test [1] of 6.3 µM.

For `CC(C)=CCOc1cccc2ccc(=O)oc12`, in test [1], it took 46.5 µM to reach half-maximal inhibition (IC50).

For `CC(C)=CCOc1cc2ccccc2oc1=O`, in test [1], it took 54.4 µM to reach half-maximal inhibition (IC50).

With `CC(C)=CCC/C(C)=C/COc1cc2ccccc2oc1=O`, the IC50 in test [1] was 4.7 µM; in test [2] it was over 100 µM.

The molecule `CC(C)=CCC/C(C)=C/COc1cccc2ccc(=O)oc12` had a half-inhibitory concentration (IC50) in test [1] of 8.1 µM.

Turning to `Cc1nc(N2CCN(C)CC2)nc2c1Nc1ccccc1S2`, in test [1], the midpoint of inhibition, the IC50, lay at 21.2 µM.

For the molecule `CC(C)=CCC/C(C)=C/COc1ccc2oc(=O)ccc2c1`, the figures for the concentration for half-maximal inhibition (IC50) in test [1] and in test [2] were 9.6 µM and 6.8 µM, respectively.

Take `CC(C)=CCC/C(C)=C/CC/C(C)=C/COc1cc2ccccc2oc1=O`: the IC50 was 1.7 µM in test [1] and over 50 µM in test [2]. Further, in the test with Glycine max, the inhibition entry is “Active”.

The molecule `CC(C)=CCC/C(C)=C/CC/C(C)=C/COc1cccc2ccc(=O)oc12` returned an IC50 in test [1] of 5.8 µM.

In the case of `CC(C)=CCC/C(C)=C/COc1cccc2oc(=O)ccc12`, in test [1], the IC50 amounted to 2.8 µM.

As for `CC(C)=CCC/C(C)=C/CC/C(C)=C/COc1cccc2oc(=O)ccc12`, the IC50 in test [1] was determined as 0.8 µM; in test [2] it was 3.6 µM.

With `CC(C)=CCC/C(C)=C/CC/C(C)=C/COc1cc(=O)oc2ccccc12`, the IC50 in test [1] stood at 3.5 µM.

`CC(C)=CCC/C(C)=C/CC/C(C)=C/COc1ccccc1` [FARNESYL PHENYL ETHER]: the IC50 in test [1] is 2.7 µM; in test [2] it was over 50 µM.

For `CC(C)=CCOc1ccc2ccc(=O)oc2c1` [7-PRENYLOXYCOUMARIN], the IC50 in test [1] came to 60.4 µM.

In test [1], `CC(C)=CCC/C(C)=C/CC/C(C)=C/COc1ccc2ccc(=O)oc2c1` [UMBELLIPRENIN] had a 50% inhibitory concentration (IC50) of 3.1 µM.

`O=C(O)/C=C/c1ccc(O)c(O)c1` [CAFFEIC ACID] gave an IC50 in test [1] of 39.4 µM.
